This note sets out measurements from ChEMBL document CHEMBL1275484, “Rifampin and rifaximin resistance in clinical isolates of Clostridium difficile” (Antimicrob Agents Chemother, 2008).

≈ marks a conversion by molar mass, not a printed value.

Common to all, as to type: functional
In test [1] the test system is Clostridioides difficile. The test is described as follows: Antimicrobial activity against rifaximin-resistant Clostridium difficile isolate 18 expressing RpoB R505K mutant by Etest. The method, boiled down:
(§1)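 Rifampin Etest on clinical C. difficile isolates typed by HindIII REA, run per the strip manufacturer's instructions on brucella blood agar, with the MIC read from the strip.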

In test [2] the test system is Clostridioides difficile. As to the kind of experiment: Antimicrobial activity against Clostridium difficile isolate 31 by agar dilution method. The method, boiled down: (§2)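 MIC by CLSI reference agar dilution for anaerobes, with endpoints read per M11-A7 and C. difficile […] as control. Rifaximin was dissolved in methanol, diluted in 0.1 M phosphate buffer pH 7.4 plus 0.45% SDS, and tested at 0.0009–256 μg/ml. Rifampin was dissolved in methanol, diluted in water, and tested at 0.00001–256 μg/ml.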

The test system of test [3] is Clostridioides difficile. As to the kind of experiment: Antimicrobial activity against Clostridium difficile isolate 79 by agar dilution method. The method, boiled down:
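CLSI reference agar dilution for anaerobes, with endpoints read per guideline M11-A7. Rifaximin was dissolved in methanol, diluted in 0.1 M phosphate buffer pH 7.4 with 0.45% SDS, and tested at 0.0009–256 μg/ml. Rifampin was dissolved in methanol, diluted in water, and tested at 0.00001–256 μg/ml. Control strain: C. difficile ATCC […]. Isolates were typed by HindIII REA.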
(In general: In agar dilution the substance is mixed into plates at graded concentrations.)

The test system of test [4] is Clostridioides difficile. The test is described as follows: Antimicrobial activity against Clostridium difficile isolate 61 by Etest. The method, boiled down: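 Rifampin Etest strips were run on brucella blood agar following the manufacturer's instructions to give an MIC. Clinical isolates were typed by HindIII REA.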
The test system of test [5] is Clostridioides difficile. As to the kind of experiment: Antimicrobial activity against rifaximin-resistant Clostridium difficile isolate 21 expressing RpoB H502N and R505K mutants by Etest. The method, boiled down: as §1
Test [6] concerns Clostridioides difficile. As to the kind of experiment: Antimicrobial activity against Clostridium difficile isolate 3 by agar dilution method. In outline:
as §2

For test [7], the system named is Clostridioides difficile. The test is described as follows: Antimicrobial activity against rifaximin-resistant Clostridium difficile isolate 50 expressing RpoB R505K mutant by Etest. The method, boiled down:
as §1

The subject of test [8] is Clostridioides difficile. As to the kind of experiment: Antimicrobial activity against Clostridium difficile isolate 38 by agar dilution method. The method, boiled down:
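CLSI reference agar dilution method for anaerobes, with endpoints read per guideline M11-A7. Rifaximin was dissolved in methanol, diluted in 0.1 M phosphate buffer (pH 7.4) with 0.45% SDS, and tested at 0.0009–256 μg/ml. Rifampin was dissolved in methanol, diluted in water, and tested at 0.00001–256 μg/ml. C. difficile ATCC […] served as control. Isolates were typed by HindIII REA.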

Test [9] has as its system Clostridioides difficile. As to the kind of experiment: Antimicrobial activity against Clostridium difficile isolate 73 by Etest. In outline:
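Rifampin MIC by Etest on brucella blood agar, run per the strip manufacturer's instructions, against clinical isolates typed by HindIII REA.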

In general, MIC refers to the lowest concentration that inhibits growth of the organism. Low values mean greater potency, high ones weaker potency. In the case of `CO[C@H]1/C=C/O[C@@]2(C)Oc3c(C)c(O)c4c(O)c(c(/C=N/N5CCN(C)CC5)c(O)c4c3C2=O)NC(=O)/C(C)=C\C=C\[C@H](C)[C@H](O)[C@@H](C)[C@@H](O)[C@@H](C)[C@H](OC(C)=O)[C@@H]1C` [RIFAMPIN], the MIC is above 32000 ng/mL in the test with Clostridioides difficile [1]; 0.9 ng/mL (≈ 1.09 nM) in the test with Clostridioides difficile [2]; 0.06 ng/mL (≈ 0.0729 nM) against Clostridioides difficile [3]; below 2 ng/mL against Clostridioides difficile [4]; above 32000 ng/mL against Clostridioides difficile [5]; 0.06 ng/mL (≈ 0.0729 nM) with Clostridioides difficile [6]. For the same compound, the results for the MIC in the test with Clostridioides difficile [7], against Clostridioides difficile [8] and against Clostridioides difficile [9] were above 32000 ng/mL, 0.4 ng/mL (≈ 0.486 nM) and below 2 ng/mL, respectively.
